# Hits are enriched below; roughly 2.6% of the tested compounds scored in any of these assays.
# Vif inh – inhibitors of HIV Vif | hit rate 0.35% among 340,000 | AID 602346 | HEK293T cells, Vif self-association by quenched fluorescence, imaging, 24 h | inhibition, % at 7.49 µM; in the data active means inhibition above about 50%, passing the limit was not always enough; inconclusive means no clear call, values can overlap the other calls; inactive means below about 31%
# miR-122 sensor – miR-122 inhibition in Huh7 cells | Huh7 miR-122 Renilla luciferase sensor, 48 h; neutral wells = 0, positive control = 100 | activation (reporter increase), % at 12.5 µM | hit rate 0.3% among 340,000 | AID 602342;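 active means mean replicate activation score at least 90 and every replicate individually at or above 90; inconclusive means only one of the two criteria met; inactive means neither criterion met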;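 further: higher luciferase means less miR-122 activity so hits act as miR-122 inhibitors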
# S100A4 inh HTS – S100A4-myosin IIA interaction inhibition | P26447 | S100A4/TAMRA-MyoIIA peptide fluorescence polarization | inhibition, % at 10.7 µM | hit rate 0.14% among 360,000;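 active means mean inhibition of at least 70% across replicates, with every replicate also reaching that level; inconclusive means mean inhibition reaches 70% but some replicates fall short; inactive means mean inhibition below 70%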
# Target sequence (P26447 whole entry, looked up): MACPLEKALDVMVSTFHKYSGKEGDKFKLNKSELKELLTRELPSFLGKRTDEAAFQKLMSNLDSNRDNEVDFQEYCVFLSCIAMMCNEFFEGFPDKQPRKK
#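 Test system: S100A4 monomer protein; Medium: HEPES pH 7.2 with CaCl2, KCl, NaCl, DTT, Triton; Probe or stimulus: TAMRA-labelled myosin IIA heavy-chain peptide probe, 5 nM; Doses: one dose per compound; Times: polarization read 5 min after assay mix addition, stable 5–60 min; Benchmarks: neutral control DMSO, positive control TFP.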
# FN deposit inh – fibronectin deposition inhibition; hit rate 0.086% among 350,000; AH1F fibroblasts, Alexa488-fibronectin deposition fluorescence, overnight; inhibition, % at 12.6 µM; AID 743247;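 active means mean inhibition across replicates of 30% or more, regardless of how many single replicates reach that level; inconclusive means mean under 30% yet at least half of replicates reach 30%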;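 further: positive control wells lacked labelled fibronectin entirely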
#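 Assay system: AH1F fibroblast monolayer, labelled fibronectin deposition. Amount: 10000 cells per well. Also added: labelled fibronectin 24 nM. Compound: single-point pinned compound. Incubation: cell attachment 1 h, compound and FN exposure overnight. Detection: fluorescence after three HBSS washes, excitation 485 nm, emission 525 nm. Read-out: inhibition of fibronectin deposition signal.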
# Env fusion inh – HIV envelope-mediated fusion inhibition. AID 651610. inhibition, % at 12.3 µM. HeLa-JRFL Env/CEM21 cell fusion, luciferase. hit rate 1.1% among 360,000;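 active means mean replicate inhibition score of at least 50 and every replicate individually at or above 50; inconclusive means only one of the two criteria met; inactive means mean below 50 and not all replicates reaching 50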;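 further: 0% = plate neutral controls and 100% = maraviroc near 300 nM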
# Ecoli rRNA inh – inhibits bacterial ribosomal RNA function over humanized ribosomes | E. coli WT GFP vs humanized-ribosome RFP mutants, fluorescence, 24 h; hits give low values; DMSO median 0, no signal -100 | hit rate 1.6% among 350,000 | GFP signal change (wild-type ribosome), % (concentration not given with the values);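 active means significant combined selectivity score with lowered wild-type GFP, culture density cut under 30%, mutant RFP and density less affected; inactive means any of these conditions unmet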
# * hit, by the source's call; i = inactive; ? = inconclusive; nt = no result shown; [ ] = another dose, or the depositor's remark.
SMILES,Vif inh,miR-122 sensor,S100A4 inh HTS,FN deposit inh,Env fusion inh,Ecoli rRNA inh
COc1cccc(C(=O)Nc2ccc3[nH]c(=O)[nH]c3c2)c1OC,2,-3,4,2,60*,8
CCCCCCCCN1C(=O)[C@@H](CC(=O)NCc2ccc(OC)c(OC)c2)C[C@@]2(C(=O)OC)C1=C[C@H](C1CCCC1)O[C@@H]2C,nt,nt,-1,2,-18,4
Cc1nc(NCC2CCCO2)c2nnn(Cc3ccccc3)c2n1 (stereo not given),nt,-3,0,nt,nt,-17*
COc1ccc(S(=O)(=O)N(C)C[C@H]2OCCCC[C@H](C)Oc3ccc(NS(C)(=O)=O)cc3C(=O)N([C@H](C)CO)C[C@@H]2C)cc1,nt,9[16.7 µM],-6,nt,26[16.7 µM],-5
Cc1cc(C)nc(SCc2nnc(SCC(=O)Nc3ccc(C)c(C)c3)n2Cc2ccco2)n1,-13,-3,nt,nt,54*,nt
COc1ccc(C(=O)Nc2ccc3ccccc3c2)cc1OC,-1,-5,-1,2,-104,-2
O=C(Nc1cccc(-c2ccc(N3CCCCC3)nn2)c1)C(F)(F)F,-3,-10,1,8,68*,-4
CCN(C[C@H]1N[C@@](CC)(C(=O)OC)[C@H]2C(=O)N(Cc3ccccc3)C(=O)[C@@H]12)C(=O)c1ccc(C(C)(C)C)cc1,29,nt,35,6,?,-4
CCOC(=O)N1CCN(c2ncnc3c2[nH]c2ccc(OC)cc23)CC1,-4,-5,nt,nt,2,nt
COc1ccc(NC(=O)N2CC3(C2)CN(C(=O)c2cccnc2)[C@@H](CO)c2[nH]c4cc(OC)ccc4c23)cc1,nt,nt,10,nt,nt,-1
Cc1ccc2nc(SCC(=O)Nc3ccc(F)cc3F)[nH]c2c1,-2,8,nt,-7,-1,nt
C[C@H](CO)N1C[C@H](C)[C@@H](CN(C)C(=O)Nc2ccc3c(c2)OCO3)OCCCC[C@H](C)Oc2ccc(NC(=O)Nc3ccc(C(F)(F)F)cc3)cc2C1=O,nt,-6[16.7 µM],-6,nt,0[16.7 µM],-2
O=C(NNC(=O)c1sc2ccccc2c1Cl)Nc1ccc(Cl)cc1,-26,nt,0,nt,nt,-20*
C[C@@H]1CCCCO[C@@H](CN(C)C)[C@H](C)CN([C@@H](C)CO)C(=O)c2cc(N(C)C)ccc2O1,nt,nt,2,nt,nt,4
COc1ccc(-c2ccc(C)cc2)cc1[C@H]1[C@H]2C=CC[C@@H](C)[C@@H]2C(=O)N1Cc1ccccc1,4,15,12,-7,56*,1
CS(=O)(=O)N1CCc2cc(NC(=O)c3ccc(Cl)cc3Cl)ccc21,-2,nt,-2,-3,4,-24*
Cc1cc2nc(/C=C/c3cccnc3)[nH]c2cc1C,-1,15,-3,-9,i,-28*
COc1cccc(S(=O)(=O)N2CCCCN3[C@H](CO)[C@@H](c4ccc(C#CCC(C)C)cc4)[C@H]3C2)c1,nt,1[16.7 µM],nt,-3,nt,-16
CN(C)c1cc[n+](/C(C(=S)Nc2ccc(SC(F)F)cc2)=C(/[O-])c2ccccc2)cc1,1,2,1,-5,6,-19*
COc1ccccc1NC(=O)N(C)C[C@@H]1Oc2ncc(C#CC(C)C)cc2C(=O)N([C@H](C)CO)C[C@H]1C,nt,-6[16.7 µM],nt,-9,nt,-3
CCCC(=O)NC1=C(Cl)C(=O)c2ccccc2C1=O,98*,nt,3,1,36,nt
C#CCOCCOCCOCCNc1nc(N2CCN(C(=O)CCCCCCCCCCNC(=O)[C@@H](CCC(=O)O)n3cc(CCCCCN)nn3)CC2)nc(N2CCN(C(=O)CCCCCCCCCCNC(=O)[C@H](CO)n3cc(CCCCCN)nn3)CC2)n1,-2,1,nt,nt,nt,nt
COc1ccccc1CNC(=O)CSC1=NCCS1,58*,-8,-3,7,-5,1
O=C(Nc1ccc(Cl)cc1)C1CCCN(C2=NS(=O)(=O)c3ccccc32)C1 (stereo not given),-1,-28,-2,3,70*,-3
COc1ccc(CN(C)C[C@@H]2Oc3ccc(NC(=O)C4CC4)cc3CC(=O)N([C@H](C)CO)C[C@@H]2C)cc1,nt,5[16.7 µM],-47,nt,-26[16.7 µM],1
SMILES,Vif inh,miR-122 sensor,S100A4 inh HTS,FN deposit inh,Env fusion inh,Ecoli rRNA inh
CN(C)S(=O)(=O)c1cc(NC(=O)CNCc2ccccc2)ccc1Cl,1,6,0,-20,-9,2
C[C@H]1CN([C@@H](C)CO)C(=O)Cc2cc(NC(=O)NC3CCCCC3)ccc2O[C@@H]1CN(C)S(C)(=O)=O,nt,16[16.7 µM],-5,nt,nt,1
CC(C)(C)c1ccc(NC(=S)NCc2cccnc2)cc1,10,26,-4,-7,8,-22*
O=C(/C=C/c1ccccc1Cl)N(Cc1cccs1)C1CCS(=O)(=O)C1 (stereo not given),-3,-6,0,3,33,-35*
COc1ccc([C@@H]2[C@@H]3C(=O)N(C(C)(C)C)C(=O)[C@@H]3[C@]3(Cc4ccc(Cl)cc4)C(=O)N(c4ccc(Br)cc4)C(=O)N23)cc1,-3,-15,-4,7,49,5
COc1ccc(CNC(=O)N(C)C[C@H]2OCc3ccccc3-c3ccccc3C(=O)N([C@H](C)CO)C[C@@H]2C)cc1,nt,nt,7,-5,72*[16.7 µM],-3
COc1ccccc1CNc1nc(NCc2ccccc2OC)c2sccc2n1,-14,-15,6,12,6,-11
CCN(CCn1cccn1)C(=O)CC1C(=O)NCCN1CC1CCCCC1 (stereo not given),5,nt,4,-6,-5,11
N#C/C(=C\c1ccc(F)cc1)c1nc(-c2ccco2)cs1,59*,-3,6,-1,-23,-1
Cc1csc2c(N3CCN(C(=S)Nc4ccc(F)cc4F)CC3)ncnc12,-27,2,-3,-4,13,-26*
CCC(C)(C)NC(=O)C(c1ccc(C)cc1)N(CC1CCCO1)C(=O)CNC(=O)c1cccs1 (stereo not given),-3,1,nt,2,23,nt
COc1ccc(-c2cc(=O)oc3c(C)c(O)c(CN(C)C)cc23)cc1,7,-6,-6,-12,73*,nt
Cc1ccc(-c2cnc3c(c2)C(=O)N([C@@H](C)CO)C[C@H](C)[C@H](CN(C)C(=O)Cc2ccccc2)O3)cc1,nt,0[16.7 µM],-41,nt,15[16.7 µM],-3
CC(=O)Nc1ccc(NC(=O)COc2ccc(Br)cc2C)cc1,-12,-6,-6,5,nt,6
O=C(Nc1ccn(-c2ccccc2)n1)c1ccc(Cl)cc1,-7,nt,nt,-2,2,nt
N#C[C@H]1[C@@H](c2ccccc2C2=CCCCC2)[C@H](CO)N1S(=O)(=O)c1ccccc1,nt,nt,2,-4,nt,-30
CCCOP(=O)(OCCC)C(Nc1cccc(C(F)(F)F)c1)c1ccc(C)cc1 (stereo not given),-14,10,nt,-6,81*,nt
c1ccc(N(c2ccccc2)c2nc(-n3ccnc3)nc(-n3ccnc3)n2)cc1,nt,-2,nt,nt,nt,nt
C[C@@H]1CN([C@H](C)CO)C(=O)c2cccc(NS(C)(=O)=O)c2O[C@@H]1CN(C)CC1CC1,nt,33[16.7 µM],126*,-8,-33[16.7 µM],3
COC(=O)C[C@@H]1C[C@@H]2c3cc(NS(=O)(=O)c4cccc(OC)c4)ccc3O[C@@H]2[C@@H](CO)O1,nt,4[16.7 µM],-19,nt,2[16.7 µM],-4
COc1cccc(C2CC(c3cccs3)Nc3ncnn32)c1 (stereo not given),5,6,nt,nt,nt,nt

# From PubChem BioAssay
